Assay results from ChEMBL document CHEMBL1134691, “3-Phenyl-5-acyloxymethyl-2H,5H-furan-2-ones: synthesis and biological activity of a novel group of potential antifungal drugs” (2001).

Columns and labels:
Lichtheimia corymbifera [1] = assay: In vitro inhibition of Absidia corymbifera 272 growth for 24 hours.; type: functional
Method in brief: (§1)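 Filamentous isolates tested by microdilution per NCCLS M27-A in RPMI 1640 plus L-glutamine, buffered with 0.165 M MOPS to pH 7.0. Final inoculum 5 × 10^3 cfu/mL. Compounds in DMSO (final ≤2%), 2-fold series over 1000–0.24 µmol/L. Plates held at 35 °C and read visually after 24 and 48 h. MIC taken as 80% inhibition of control growth; determined twice in duplicate.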

Lichtheimia corymbifera [2] = assay: In vitro inhibition of Absidia corymbifera 272 growth for 48 hours.; type: functional; method in brief: as §1
Pichia kudriavzevii [3] = assay: Inhibition of Candida krusei ATCC 6258 growth for 24 hours in vitro.; type: functional
Method in brief: (§2)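 NCCLS M27-A broth microdilution in RPMI 1640 with L-glutamine and 0.165 M MOPS, pH 7.0. Isolates kept on Sabouraud dextrose agar. Inoculum 5 × 10^3 cfu/mL final. Compounds were diluted in DMSO (≤2% final) and tested in 2-fold dilutions of 1000–0.24 µmol/L. Incubation at 35 °C, OD540 read at 24 and 48 h. MIC = 80% growth inhibition versus control; assays run twice in duplicate.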

Pichia kudriavzevii [4] = assay: Inhibition of Candida krusei ATCC 6258 growth for 48 hours in vitro.; type: functional; method in brief: as §2
Pichia kudriavzevii [5] = assay: Inhibition of Candida krusei E28 growth for 24 hours in vitro.; type: functional; method in brief: as §2
Pichia kudriavzevii [6] = assay: Inhibition of Candida krusei E28 growth for 48 hours in vitro.; type: functional; method in brief: as §2
Aspergillus fumigatus [7] = assay: Inhibition of Aspergillus fumigatus 231 growth for 48 hours in vitro.; type: functional; method in brief: as §1
Clavispora lusitaniae [8] = assay: Inhibition of Candida lusitaniae 2446/I growth for 24 hours in vitro.; type: functional; method in brief: as §2
Clavispora lusitaniae [9] = assay: Inhibition of Candida lusitaniae 2446/I growth for 48 hours in vitro.; type: functional; method in brief: as §2
Candida parapsilosis [10] = assay: Inhibition of Candida parapsilosis ATCC 22019 growth for 24 hours in vitro.; type: functional; method in brief: as §2
Candida parapsilosis [11] = assay: Inhibition of Candida parapsilosis ATCC 22019 growth for 48 hours in vitro.; type: functional; method in brief: as §2
Candida albicans [12] = assay: Inhibition of Candida albicans ATCC 44859 growth for 24 hours in vitro.; type: functional; method in brief: as §2
Candida albicans [13] = assay: Inhibition of Candida albicans ATCC 44859 growth for 48 hours in vitro.; type: functional; method in brief: as §2
Candida albicans [14] = assay: Inhibition of Candida albicans ATCC 90028 for 24 hours in vitro.; type: functional; method in brief: as §2
Candida albicans [15] = assay: Inhibition of Candida albicans ATCC 90028 for 48 hours in vitro.; type: functional; method in brief: as §2
Nakaseomyces glabratus [16] = assay: Inhibition of Candida glabrata 20/I growth for 24 hours in vitro.; type: functional; method in brief: as §2
Nakaseomyces glabratus [17] = assay: Inhibition of Candida glabrata 20/I growth for 48 hours in vitro.; type: functional; method in brief: as §2
Candida tropicalis [18] = assay: Inhibition of Candida tropicalis 156 growth for 24 hours in vitro.; type: functional; method in brief: as §2
Trichosporon beigelii [19] = assay: Inhibition of Trichosporon beigelli 1188 for 24 hours in vitro.; type: functional
Method in brief: (§3)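 Microdilution following NCCLS M27-A. Medium: RPMI 1640 with L-glutamine, 0.165 M MOPS, pH 7.0. Final inoculum 5 × 10^3 cfu/mL. Compounds dissolved in DMSO, final ≤2%, serially halved from 1000 to 0.24 µmol/L. Incubated at 35 °C and read at 24 and 48 h. MIC defined as 80% inhibition of control growth; run twice in duplicate.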

Trichosporon beigelii [20] = assay: Inhibition of Trichosporon beigelli 1188 for 48 hours in vitro.; type: functional; method in brief: as §3
[21] = Inhibition of Trichophyton mentagrophytes 445 growth for 72 hours in vitro.; type: functional, Arthroderma benhamiae
Method in brief: (§4)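 Dermatophyte grown in MOPS-buffered (0.165 M, pH 7.0) RPMI 1640 containing L-glutamine, in an M27-A microdilution format. Inoculum 5 × 10^3 cfu/mL final. Compounds from DMSO stocks (≤2% final), 2-fold dilutions 1000–0.24 µmol/L. Incubated at 35 °C, growth judged visually at 72 and 120 h. MIC endpoint is 80% inhibition relative to control; measured twice in duplicate.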

[22] = Inhibition of Trichophyton mentagrophytes 445 growth for 120 hours in vitro.; type: functional, Arthroderma benhamiae; method in brief: as §4
Aspergillus fumigatus [23] = assay: Inhibition of Aspergillus fumigatus 231 growth for 24 hours in vitro.; type: functional; method in brief: as §1
Candida tropicalis [24] = assay: Inhibition of Candida tropicalis 156 growth for 48 hours in vitro.; type: functional; method in brief: as §2
[25] = Lichtheimia corymbifera, 24 h, read-out: MIC
[26] = Lichtheimia corymbifera, 48 h, read-out: MIC
[27] = Aspergillus fumigatus, 48 h, read-out: MIC
[28] = Clavispora lusitaniae, 24 h, read-out: MIC
[29] = Clavispora lusitaniae, 48 h, read-out: MIC
[30] = Candida albicans, ATCC 44859, 24 h, read-out: MIC
[31] = Candida albicans, ATCC 44859, 48 h, read-out: MIC
[32] = Nakaseomyces glabratus, 24 h, read-out: MIC
[33] = Nakaseomyces glabratus, 48 h, read-out: MIC
[34] = Trichosporon beigelii, 24 h, read-out: MIC
[35] = Trichosporon beigelii, 48 h, read-out: MIC
[36] = Trichophyton benhamiae, 72 h, read-out: MIC
[37] = Trichophyton benhamiae, 120 h, read-out: MIC
[38] = Aspergillus fumigatus, 24 h, read-out: MIC
[39] = Pichia kudriavzevii, ATCC 6258, 24 h, read-out: MIC
[40] = Pichia kudriavzevii, ATCC 6258, 48 h, read-out: MIC
[41] = Pichia kudriavzevii, 24 h, read-out: MIC
[42] = Pichia kudriavzevii, 48 h, read-out: MIC
[43] = Lodderomyces parapsilosis, ATCC 22019, 24 h, read-out: MIC
[44] = Lodderomyces parapsilosis, ATCC 22019, 48 h, read-out: MIC
[45] = Candida albicans, ATCC 90028, 24 h, read-out: MIC
[46] = Candida albicans, ATCC 90028, 48 h, read-out: MIC
[47] = Candida tropicalis, 24 h, read-out: MIC
[48] = Candida tropicalis, 48 h, read-out: MIC

Measured: MIC

COc1ccc(C2=CC(CO)OC2=O)cc1 (stereo not given)
250 µM: Candida parapsilosis [10]; Lodderomyces parapsilosis, ATCC 22019, 24 h | Nakaseomyces glabratus [17]; [33] | Candida tropicalis [24]
62.5 µM: Lichtheimia corymbifera [2]; [26] | Pichia kudriavzevii [3]; ATCC 6258, 24 h | Pichia kudriavzevii [5] | Candida albicans [13]; [31] | Candida albicans [15]; ATCC 90028, 48 h | [22]; [37]
500 µM: Aspergillus fumigatus [7]; [27] | Candida parapsilosis [11]; Lodderomyces parapsilosis, ATCC 22019, 48 h | Trichosporon beigelii [19]; [34]
31.2 µM: Lichtheimia corymbifera [1]; [25] | Clavispora lusitaniae [8]; [28] | Candida albicans [14]; ATCC 90028, 24 h
125 µM: Pichia kudriavzevii [4]; ATCC 6258, 48 h | Pichia kudriavzevii [6] | Clavispora lusitaniae [9]; [29] | Nakaseomyces glabratus [16]; [32] | Candida tropicalis [18] | Aspergillus fumigatus [23]; [38]
15.6 µM: Candida albicans [12]; [30] | [21]; [36]
1000 µM: Trichosporon beigelii [20]; [35]

COc1ccc(C2=CC(COC(=O)C(C)(C)C)OC2=O)cc1 (stereo not given)
62.5 µM: Lichtheimia corymbifera [1]; [25] | Pichia kudriavzevii [3]; [39] | Pichia kudriavzevii [4]; [40] | Pichia kudriavzevii [5]; [41] | Candida parapsilosis [11]; [44] | Trichosporon beigelii [19]; [34] | Trichosporon beigelii [20]; [35] | Candida tropicalis [24]; [48]
15.6 µM: Candida albicans [13]; [31]
7.81 µM: [21]; [36] | [22]; [37] | Aspergillus fumigatus [23]; [38]
31.2 µM: Aspergillus fumigatus [7]; [27] | Clavispora lusitaniae [8]; [28] | Clavispora lusitaniae [9]; [29] | Candida parapsilosis [10]; [43] | Candida albicans [14]; [45] | Candida albicans [15]; [46] | Nakaseomyces glabratus [16]; [32] | Nakaseomyces glabratus [17]; [33] | Candida tropicalis [18]; [47]
125 µM: Lichtheimia corymbifera [2]; [26] | Pichia kudriavzevii [6]; [42]
0.98 µM: Candida albicans [12]; [30]

O=C1OC(CO)C=C1c1ccc(Cl)c(Cl)c1 (stereo not given)
> 1000 µM: Trichosporon beigelii [20]; [35]
500 µM: Candida parapsilosis [11]; [44] | Candida albicans [15]; [46] | Trichosporon beigelii [19]; [34] | Candida tropicalis [24]; [48]
15.6 µM: [21]; [36] | [22]; [37]
62.5 µM: Candida albicans [12]; [30] | Nakaseomyces glabratus [16]; [32] | Nakaseomyces glabratus [17]; [33] | Aspergillus fumigatus [23]; [38]
250 µM: Pichia kudriavzevii [3]; [39] | Pichia kudriavzevii [4]; [40] | Pichia kudriavzevii [6]; [42] | Aspergillus fumigatus [7]; [27] | Clavispora lusitaniae [9]; [29] | Candida parapsilosis [10]; [43] | Candida albicans [13]; [31] | Candida albicans [14]; [45] | Candida tropicalis [18]; [47]
125 µM: Lichtheimia corymbifera [1]; [25] | Lichtheimia corymbifera [2]; [26] | Pichia kudriavzevii [5]; [41] | Clavispora lusitaniae [8]; [28]

CC(C)(C)C(=O)OCC1C=C(c2ccc(Cl)c(Cl)c2)C(=O)O1 (stereo in doubt; 2c)
0.98 uM l-1: Nakaseomyces glabratus [17]
0.49 uM l-1: [22]
31.25 uM l-1: Pichia kudriavzevii [4]
1.95 uM l-1: Clavispora lusitaniae [8] | Candida albicans [13] | Candida albicans [14] | Trichosporon beigelii [19] | Aspergillus fumigatus [23]
3.91 uM l-1: Pichia kudriavzevii [5] | Aspergillus fumigatus [7] | Clavispora lusitaniae [9] | Candida parapsilosis [10] | Candida parapsilosis [11] | Candida tropicalis [18]
1.95 µM: Candida albicans [15]
0.49 µM: Candida albicans [12] | Nakaseomyces glabratus [16]
15.63 uM l-1: Lichtheimia corymbifera [2]
7.81 uM l-1: Lichtheimia corymbifera [1] | Pichia kudriavzevii [3] | Pichia kudriavzevii [6] | Trichosporon beigelii [20] | Candida tropicalis [24]
0.24 uM l-1: [21]

OC(Cn1cncn1)(Cn1cncn1)c1ccc(F)cc1F [FLUCONAZOLE]
64 µM: Pichia kudriavzevii [4]; [40]
0.25 µM: Candida albicans [12]; [30] | Candida albicans [14]; [45]
16 µM: Pichia kudriavzevii [5]; [41] | Nakaseomyces glabratus [17]; [33] | [22]; [37]
2 µM: Candida parapsilosis [10]; [43] | Trichosporon beigelii [20]; [35]
1 µM: Clavispora lusitaniae [8]; [28] | Clavispora lusitaniae [9]; [29] | Candida albicans [15]; [46] | Trichosporon beigelii [19]; [34]
8 µM: [21]; [36]
> 128 µM: Lichtheimia corymbifera [1]; [25] | Lichtheimia corymbifera [2]; [26] | Aspergillus fumigatus [7]; [27] | Aspergillus fumigatus [23]; [38] | Candida tropicalis [24]; [48]
32 µM: Pichia kudriavzevii [3]; [39] | Pichia kudriavzevii [6]; [42]
0.5 µM: Candida albicans [13]; [31] | Candida tropicalis [18]; [47]
4 µM: Candida parapsilosis [11]; [44] | Nakaseomyces glabratus [16]; [32]
